{
  "source": "ChEMBL document CHEMBL4619791",
  "about": "“3-Difluoroalkyl Quaternary Oxindoles Inhibit Macrophage Pyroptosis by Blocking Inflammasome Recruitment of Caspase-1” (ACS Med Chem Lett, 2020)",
  "key": {"J774.A1 [1]": {"tested_on": "J774.A1", "test": "Inhibition of pyroptosis in LPS-primed immortalized mouse […] cells followed by subsequent nigericin stimulation by imaging analysis", "format": "functional, cell-based"}, "[2]": {"target": "T1, Gastrin/cholecystokinin type B receptor (Mus musculus) (UniProt P56481)", "T1 sequence (whole entry)": "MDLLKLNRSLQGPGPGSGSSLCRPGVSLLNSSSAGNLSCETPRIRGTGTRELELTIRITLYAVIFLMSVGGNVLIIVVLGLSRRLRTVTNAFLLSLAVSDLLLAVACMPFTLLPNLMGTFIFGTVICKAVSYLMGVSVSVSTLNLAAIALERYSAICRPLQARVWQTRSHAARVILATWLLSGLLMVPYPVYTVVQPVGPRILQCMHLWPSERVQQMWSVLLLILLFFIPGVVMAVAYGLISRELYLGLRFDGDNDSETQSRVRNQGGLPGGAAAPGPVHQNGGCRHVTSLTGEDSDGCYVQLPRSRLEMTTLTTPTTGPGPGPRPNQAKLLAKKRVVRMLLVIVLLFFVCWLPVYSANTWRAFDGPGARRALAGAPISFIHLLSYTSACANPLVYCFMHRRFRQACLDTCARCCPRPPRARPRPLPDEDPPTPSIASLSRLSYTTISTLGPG", "test": "Antagonist activity at CCKB receptor in immortalized mouse […] cells assessed as inhibition of nigericin-induced pyroptosis at 5 uM", "format": "cell-based", "conditions": "J774.A1", "in_short": "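CCKB antagonists netazepide and proglumide were given to immortalized macrophages, with pyroptosis induced by nigericin.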"}, "J774.A1 [3]": {"tested_on": "J774.A1", "test": "Inhibition of pyroptosis in LPS-primed immortalized mouse […] cells assessed as reduction in poly (dA:dT) induced […] secretion by ELISA", "format": "functional, cell-based", "in_short": "(§1)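 J774A.1 cells stimulated with flagellin or poly(dA:dT). IL-1β release measured by ELISA. Mean ± SEM, n ≥ 3 independent experiments.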"}, "J774.A1 [4]": {"tested_on": "J774.A1", "test": "Inhibition of pyroptosis in LPS-primed immortalized mouse […] cells assessed as reduction in flagellin-induced […] secretion by ELISA", "format": "functional, cell-based", "in_short": "as §1"}, "Danio rerio": {"organism": "Danio rerio", "test": "Antiinflammatory immunity against LPS-induced sepsis in […]:eGFP zebrafish larva assessed as decrease in macrophage infiltration in intestine at 5 uM measured at 7 dpf by confocal microscopic analysis", "format": "functional, organism-based", "in_short": "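Zebrafish sepsis model using Tg(mpeg1:eGFP) larvae with GFP-labelled macrophages, treated at 5 μM. Intestine imaged by confocal microscopy at 7 days post fertilization, and macrophages counted in the imaged region.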"}, "Caspase-8 (Mus musculus)": {"target": "T2, Caspase-8 (Mus musculus) (UniProt O89110)", "T2 sequence (whole entry)": "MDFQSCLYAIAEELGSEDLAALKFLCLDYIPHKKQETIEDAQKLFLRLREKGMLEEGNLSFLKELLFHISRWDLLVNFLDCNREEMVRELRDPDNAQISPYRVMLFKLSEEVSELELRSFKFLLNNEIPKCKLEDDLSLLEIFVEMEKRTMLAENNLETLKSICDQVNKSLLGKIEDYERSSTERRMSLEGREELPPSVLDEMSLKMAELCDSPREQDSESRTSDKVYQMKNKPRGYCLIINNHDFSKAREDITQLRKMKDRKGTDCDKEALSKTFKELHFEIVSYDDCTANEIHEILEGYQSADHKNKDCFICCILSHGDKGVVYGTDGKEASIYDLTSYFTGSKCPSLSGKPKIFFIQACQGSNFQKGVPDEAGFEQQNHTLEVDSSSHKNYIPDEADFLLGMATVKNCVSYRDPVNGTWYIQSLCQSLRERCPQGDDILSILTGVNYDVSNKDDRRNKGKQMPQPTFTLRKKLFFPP", "test": "Inhibition of caspase-8 activity in LPS-primed immortalized mouse […] cells assessed as reduction in nigericin-induced caspase-8 cleavage at 5 uM by Western blot analysis", "format": "cell-based", "conditions": "J774.A1", "in_short": "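Western blot of full-length and cleaved caspase-1 and caspase-8 in J774A.1 cells after nigericin, with tubulin as loading control. Bands quantified as bar graphs.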"}, "J774.A1 [5]": {"tested_on": "J774.A1", "test": "Inhibition of pyroptosis cell death in LPS-primed immortalized mouse […] cells assessed as effect on nigericin-induced cell morphological changes by propidium iodide staining based confocal microscopy", "format": "functional", "in_short": "(§2)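 Primary BMDM and J774A.1 cells treated with LPS and nigericin. Swelling, bubble formation and propidium iodide uptake visualized by epifluorescence microscopy.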"}, "[6]": {"test": "Lipid-water partition coefficient, logP of the compound", "format": "physicochemical"}, "[7]": {"test": "Toxicity in zebrafish embryo", "design": "species or system Danio rerio", "conditions": "in vivo", "in_short": "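Zebrafish embryos exposed to compound. EC100 is the concentration at which all treated embryos show early lethality, embryonic defects or developmental delay.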"}, "BMDM [8]": {"tested_on": "BMDM", "test": "Inhibition of pyroptosis in LPS-primed C57BL/6 mouse primary BMDM assessed as effect on nigericin-induced cell morphological changes at 5 uM by propidium iodide staining based confocal microscopy", "format": "functional", "in_short": "as §2"}, "[9]": {"target": "T3, Gasdermin-D (Mus musculus) (UniProt Q9D8T2)", "T3 sequence (whole entry)": "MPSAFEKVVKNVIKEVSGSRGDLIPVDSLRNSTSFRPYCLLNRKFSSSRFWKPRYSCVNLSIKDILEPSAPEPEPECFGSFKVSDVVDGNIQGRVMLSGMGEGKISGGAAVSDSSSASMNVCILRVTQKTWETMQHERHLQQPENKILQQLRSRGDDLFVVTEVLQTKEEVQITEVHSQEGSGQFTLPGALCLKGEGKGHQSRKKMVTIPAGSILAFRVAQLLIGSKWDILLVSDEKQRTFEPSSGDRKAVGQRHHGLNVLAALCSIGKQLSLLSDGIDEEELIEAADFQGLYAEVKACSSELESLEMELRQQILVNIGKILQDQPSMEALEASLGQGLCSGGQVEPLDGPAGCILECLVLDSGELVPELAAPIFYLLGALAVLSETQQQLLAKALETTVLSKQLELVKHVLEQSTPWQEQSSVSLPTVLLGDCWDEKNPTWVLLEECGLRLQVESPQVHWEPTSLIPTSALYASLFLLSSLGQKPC", "test": "Inhibition of GSDMD cytosol-plasma membrane translocation in LPS-primed C57BL/6 mouse primary BMDM at 5 uM followed by nigericin stimulation by immunofluorescence assay", "in_short": "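Macrophages were LPS-primed, then stimulated with nigericin, in immortalized and primary cells. Anti-GSDMD immunofluorescence, with line-intensity histograms of cytosol versus plasma-membrane localization. Mean ± SEM, n ≥ 3 independent experiments.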"}, "BMDM [10]": {"tested_on": "BMDM", "test": "Inhibition of pyroptosis in LPS-primed C57BL/6 mouse primary BMDM assessed as reduction in nigericin-induced cell death by Alamar blue assay", "format": "functional, cell-based", "in_short": "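Primary murine macrophages primed with LPS and stimulated with nigericin across a dose range. IL-1β release, LDH release and Alamar blue measured. Means ± SE, ≥3 experimental replicates.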"}, "J774.A1 [11]": {"tested_on": "J774.A1", "test": "Inhibition of pyroptosis in LPS-primed immortalized mouse […] cells assessed as reduction in nigericin-induced IL-beta secretion by imaging analysis", "format": "functional"}},
  "note": "The source made the active and inactive calls. No cut-off for these calls is given here.",
  "data": [
    {"smiles": "CCOC(CN1C(=O)C(NC(=O)Nc2ccc(C)cc2)(C(F)(F)C(=O)Nc2ccc(C)cc2)c2ccccc21)OCC", "note": "(stereo not drawn)", "values": [
      {"measurement": "EC50", "setting": "J774.A1 [1]", "value": 5.5, "unit": "µM"},
      {"measurement": "Activity", "setting": "[2]", "value": "inactive"},
      {"measurement": "inhibition", "setting": "J774.A1 [3]", "value": "Active"},
      {"measurement": "inhibition", "setting": "J774.A1 [4]", "value": "Active"},
      {"measurement": "Activity", "setting": "Danio rerio", "value": "Active"},
      {"measurement": "inhibition", "setting": "Caspase-8 (Mus musculus)", "value": "inactive"},
      {"measurement": "inhibition", "setting": "J774.A1 [5]", "value": "Active"},
      {"measurement": "logP", "setting": "[6]", "value": 4.1},
      {"measurement": "EC100", "setting": "[7]", "value": "> 50", "unit": "µM"},
      {"measurement": "inhibition", "setting": "BMDM [8]", "value": "Active"},
      {"measurement": "inhibition", "setting": "[9]", "value": "Active"},
      {"measurement": "inhibition", "setting": "BMDM [10]", "value": "Dose-dependent effect"},
      {"measurement": "Activity", "setting": "J774.A1 [11]", "value": 92.13, "unit": "pg/mL"}
    ]}
  ]
}
